Usually Ki stands for the equilibrium dissociation constant of an inhibitor or competing ligand from its target. A word on the Emax: it is the maximal effect, on the per cent scale that the assay sets. The term EC50 denotes the midpoint of the concentration-response curve.

Experimental findings from publication PMC8327296 (Journal of medicinal chemistry, 2018) are described below.

Series [1] deals with T1, A1R (Homo sapiens, UniProt P30542).
T1 sequence (P30542 1-326): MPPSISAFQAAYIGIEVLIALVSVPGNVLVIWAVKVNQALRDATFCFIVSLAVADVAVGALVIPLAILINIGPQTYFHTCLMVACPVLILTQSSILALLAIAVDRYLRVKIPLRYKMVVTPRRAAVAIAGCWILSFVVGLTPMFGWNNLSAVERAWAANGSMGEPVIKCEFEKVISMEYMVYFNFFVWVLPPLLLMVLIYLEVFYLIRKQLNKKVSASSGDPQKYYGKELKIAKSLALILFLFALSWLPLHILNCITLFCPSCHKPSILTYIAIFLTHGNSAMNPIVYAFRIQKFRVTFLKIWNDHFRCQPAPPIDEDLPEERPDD
The series can be described thus: Competition radioligand binding, human A1R. A digest of the protocol:
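Membranes from HEK293 cells expressing recombinant human A1R (DMEM, 10% FBS, 37 °C, 5% CO2), treated with adenosine deaminase 3 units/mL for 30 min at 37 °C. 20 μg protein per tube incubated 60 min at 25 °C in 50 mM Tris·HCl with 10 mM MgCl2, 0.5 nM [3H]8-cyclopentyl-1,3-dipropylxanthine and varied test compound. Nonspecific binding defined with 10 μM XAC. Bound ligand collected on GF/B filters and counted by scintillation. Ki by Cheng–Prusoff; mean ± SEM of 2–4 experiments in duplicate.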

The next series deals with recombinant A2AR (human) (Homo sapiens, UniProt P29274). Put plainly: Competition radioligand binding, human A2AR. To be noted: for inhibition at 1 µM: read-out: % inhib., A2A. The gist of the method:
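Human A2AR expressed in HEK293 cells; membranes treated with adenosine deaminase 3 units/mL for 30 min at 37 °C. […] Nonspecific binding with 10 μM XAC. Filtration on GF/B, scintillation counting. Ki by Cheng–Prusoff, mean ± SEM of 2–4 experiments in duplicate.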

The target of another series is T2, recombinant A2BR (human) (Homo sapiens, UniProt P29275).
T2 sequence (P29275 1-332): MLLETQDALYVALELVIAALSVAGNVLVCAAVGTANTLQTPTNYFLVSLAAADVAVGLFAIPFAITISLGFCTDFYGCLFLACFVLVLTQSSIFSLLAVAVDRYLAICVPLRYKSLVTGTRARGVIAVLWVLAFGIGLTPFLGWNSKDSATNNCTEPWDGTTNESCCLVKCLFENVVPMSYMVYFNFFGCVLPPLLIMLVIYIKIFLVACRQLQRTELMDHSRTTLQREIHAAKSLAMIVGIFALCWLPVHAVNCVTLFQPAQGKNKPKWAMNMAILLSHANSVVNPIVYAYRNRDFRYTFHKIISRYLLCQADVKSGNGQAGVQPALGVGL
Put plainly: Competition radioligand binding, human A2BR. The gist of the method: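 Adenosine deaminase-treated membranes (3 units/mL, 30 min, 37 °C) of HEK293 cells carrying recombinant human A2BR. […] Nonspecific binding with 100 μM XAC. GF/B filtration, scintillation counting. Ki via Cheng–Prusoff, mean ± SEM of 2–4 experiments in duplicate.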

A further series deals with T3, recombinant A3R (human) (Homo sapiens, UniProt P0DMS8).
T3 sequence (P0DMS8 1-318): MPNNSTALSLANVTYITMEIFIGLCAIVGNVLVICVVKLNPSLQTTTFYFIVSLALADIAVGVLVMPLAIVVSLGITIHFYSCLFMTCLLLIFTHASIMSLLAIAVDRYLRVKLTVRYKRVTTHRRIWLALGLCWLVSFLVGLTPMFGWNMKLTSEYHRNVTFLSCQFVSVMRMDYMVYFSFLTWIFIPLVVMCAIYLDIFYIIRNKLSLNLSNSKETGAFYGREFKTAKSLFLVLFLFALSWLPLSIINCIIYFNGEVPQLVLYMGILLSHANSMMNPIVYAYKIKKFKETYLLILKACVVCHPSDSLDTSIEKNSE
The series can be described thus: Competition radioligand binding, human A3R. Conditions: for inhibition at 1 µM: read-out: % inhib., A3.

In series [2] the target is T1, A1R. The series can be described thus: cAMP accumulation assay. In kind it is cell-based. To be noted: for Emax: HEK293, read-out: A1 functional efficacy (Emax %). A digest of the protocol:
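HEK293 cells expressing A1R seeded at 1,000 cells/well on poly-D-lysine and kept overnight at 37 °C. Preincubated 30 min at 37 °C with adenosine deaminase 3 units/ml, rolipram 10 μM and the A2B antagonist PSB603 1 μM. Agonist applied 20 min, then forskolin 10 μM for 15 min at 37 °C. Cells lysed in 0.3% Tween-20 and cAMP measured by AlphaScreen. Emax relative to a reference agonist set at 100%.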
(cAMP levels reflect the balance of adenylyl cyclase and phosphodiesterase activity.)

In series [3] the target is T4, A1R, rat brain membranes (forebrain) (Rattus norvegicus, UniProt P25099).
T4 sequence (P25099 1-326): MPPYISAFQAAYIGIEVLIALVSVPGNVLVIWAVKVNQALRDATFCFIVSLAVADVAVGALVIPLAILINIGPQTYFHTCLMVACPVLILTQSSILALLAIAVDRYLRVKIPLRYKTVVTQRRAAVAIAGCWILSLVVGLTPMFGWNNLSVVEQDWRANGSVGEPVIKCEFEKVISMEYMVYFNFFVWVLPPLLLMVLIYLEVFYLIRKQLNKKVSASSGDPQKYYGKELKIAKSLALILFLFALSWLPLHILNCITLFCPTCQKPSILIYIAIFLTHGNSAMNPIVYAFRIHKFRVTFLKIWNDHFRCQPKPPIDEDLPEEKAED
The series can be described thus: Competition radioligand binding, rat brain homogenates. A digest of the protocol:
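Rat forebrain homogenate incubated 60 min at 25 °C in 50 mM Tris·HCl with 10 mM MgCl2, 0.5 nM [3H]8-cyclopentyl-1,3-dipropylxanthine and varied test compound. Nonspecific binding defined with 10 μM XAC. Separation by GF/B filtration with 3 ice-cold buffer washes, then scintillation counting. IC50 converted to Ki by Cheng–Prusoff; mean ± SEM of 2–4 experiments in duplicate.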

Series [4] deals with A2AR, rat brain membranes (striatum) (Rattus norvegicus, UniProt P30543). Put plainly: Competition radioligand binding, rat brain homogenates. The gist of the method:
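Rat striatum homogenate incubated 60 min at 25 °C in 50 mM Tris·HCl/10 mM MgCl2 with 0.8 nM [3H]ZM241385 and varied test compound. Nonspecific binding defined with 10 μM XAC. GF/B filtration with 3 ice-cold washes, then scintillation counting. Ki from IC50 by Cheng–Prusoff; mean ± SEM of 2–4 experiments in duplicate.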

A short description of series [5]: Small animal PET, brain uptake in rats. Conditions: 11C-labelled compound; for BBB permeability: rat pilot PET study; for standard uptake value (SUV), brain uptake: rat, whole brain, 10 min after intravenous administration. The format is in vivo, rat. The gist of the method: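 Male Wistar rats (2–3 months, 318 ± 40 g) under 2–5% isoflurane, temperature held near 36.9 °C. After a 10 min transmission scan, 20.8–37.0 MBq 11C-labelled test compound in saline infused iv (tail vein or penile catheter, 600 μL/min). 90 min dynamic list-mode microPET, template coregistration, regional time-activity curves. Test–retest (n=3) 30 min later; blocking drugs given 10 min before the second injection.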

The structures appear in SMILES notation.

recombinant A2AR (human), sequence (P29274 whole entry): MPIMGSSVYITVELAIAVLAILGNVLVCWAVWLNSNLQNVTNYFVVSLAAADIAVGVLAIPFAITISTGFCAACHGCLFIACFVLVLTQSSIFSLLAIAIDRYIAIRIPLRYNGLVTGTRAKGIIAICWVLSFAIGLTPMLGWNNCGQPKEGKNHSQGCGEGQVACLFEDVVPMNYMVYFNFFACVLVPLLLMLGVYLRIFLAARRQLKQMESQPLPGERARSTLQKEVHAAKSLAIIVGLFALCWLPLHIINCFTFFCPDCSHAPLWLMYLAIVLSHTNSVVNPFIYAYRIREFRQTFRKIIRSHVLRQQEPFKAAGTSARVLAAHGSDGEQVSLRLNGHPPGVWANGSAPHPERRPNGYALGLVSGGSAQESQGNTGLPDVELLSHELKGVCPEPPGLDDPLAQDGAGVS
A2AR, rat brain membranes (striatum), sequence (P30543 whole entry): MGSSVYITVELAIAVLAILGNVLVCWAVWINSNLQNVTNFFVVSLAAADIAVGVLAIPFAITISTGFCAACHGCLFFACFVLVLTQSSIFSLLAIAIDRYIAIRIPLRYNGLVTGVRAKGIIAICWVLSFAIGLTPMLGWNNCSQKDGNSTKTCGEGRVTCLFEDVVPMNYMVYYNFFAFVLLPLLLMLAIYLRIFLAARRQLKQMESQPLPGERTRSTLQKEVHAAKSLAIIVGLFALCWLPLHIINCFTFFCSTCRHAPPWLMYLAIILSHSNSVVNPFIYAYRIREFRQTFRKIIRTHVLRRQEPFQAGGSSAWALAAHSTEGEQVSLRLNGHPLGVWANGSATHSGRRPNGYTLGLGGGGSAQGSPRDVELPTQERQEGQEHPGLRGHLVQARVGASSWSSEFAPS

In the case of `COc1ccc(-c2nc(SCc3cccc(C)n3)nc(N)c2C#N)cc1` [21a, 4-Amino-6-(4-methoxyphenyl)-2-(((6-methylpyridin-2-yl)methyl)thio)pyrimidine-5-carbonitrile], the results for the Ki on A1R [1] and at recombinant A2BR (human) were 29 ± 0.1 nM and 305 ± 108 nM, respectively. Moreover, the inhibition at 1 µM on recombinant A2AR (human) came out at 32 ± 2%; at recombinant A3R (human), 44 ± 3%. For the same molecule, the Emax at A1R [2] was -2 ± 3.5%.

Regarding `COc1cccc(-c2nc(SCc3cccc(C)n3)nc(N)c2C#N)c1` [21b, 4-Amino-6-(3-methoxyphenyl)-2-(((6-methylpyridin-2-yl)methyl)thio)pyrimidine-5-carbonitrile], the affinity on A1R [1], expressed as Ki, was 7.2 ± 2.4 nM. Besides, the inhibition at 1 µM turned out to be 46 ± 1% on recombinant A2AR (human); 35 ± 10% at recombinant A2BR (human) (read-out: % inhib., A2B); 42 ± 11% on recombinant A3R (human). Moreover, on A1R [2], the Emax is 3.4 ± 1.9%.

In the case of `COc1ccc(-c2nc(SCc3ncc[nH]3)nc(N)c2C#N)cc1` [21c, 2-(((1H-Imidazol-2-yl)methyl)thio)-4-amino-6-(4-methoxyphenyl)pyrimidine-5-carbonitrile], the Ki came to 306 ± 17 nM at A1R [1] and 237 ± 48 nM on recombinant A2BR (human). At recombinant A3R (human), the inhibition at 1 µM was found to be 51 ± 5%. Also, the Emax at A1R [2] is 1.4 ± 3.1%.

Regarding `COc1cccc(-c2nc(SCc3ncc[nH]3)nc(N)c2C#N)c1` [21d, 2-(((1H-Imidazol-2-yl)methyl)thio)-4-amino-6-(3-methoxyphenyl)pyrimidine-5-carbonitrile], the Ki amounted to 48 ± 2.8 nM at A1R [1], 554 ± 273 nM on recombinant A2AR (human), 208 ± 27 nM on recombinant A2BR (human) and 703 ± 50 nM at recombinant A3R (human). Besides, on A1R [2], the Emax stood at 4.9 ± 3.3%.

With `Cc1cccc(CSc2nc(N)c(C#N)c(-c3cccc(O)c3)n2)n1` [21e, 4-Amino-6-(3-hydroxyphenyl)-2-(((6-methylpyridin-2-yl)methyl)thio)pyrimidine-5-carbonitrile], the Ki on A1R [1] came to 18 ± 2.1 nM; on recombinant A2AR (human), 93 ± 63 nM; at recombinant A2BR (human) it was 126 ± 12 nM; at recombinant A3R (human) it was 79 ± 9.4 nM. Also, the Emax on A1R [2] is 18 ± 3.3%.

With `N#Cc1c(N)nc(SCc2ncc[nH]2)nc1-c1cccc(O)c1` [21f, 2-(((1H-Imidazol-2-yl)methyl)thio)-4-amino-6-(3-hydroxyphenyl)pyrimidine-5-carbonitrile], the Ki was 110 ± 31 nM at A1R [1], 96 ± 13.3 nM on recombinant A2AR (human), 38 ± 7.3 nM on recombinant A2BR (human) and 112 ± 14 nM at recombinant A3R (human). The Emax at A1R [2] was found to be 41 ± 6.1%.

For `COc1ccc(-c2c(C#N)c(N)nc(SCc3cccc(C)n3)c2C#N)cc1` [22a, 2-Amino-4-(4-methoxyphenyl)-6-(((6-methylpyridin-2-yl)methyl)thio)pyridine-3,5-dicarbonitrile], the inhibition constant (Ki) on A1R [1] came out at 2.9 ± 0.7 nM; at recombinant A2AR (human) it was 35 ± 19 nM; at recombinant A2BR (human), 30 ± 2.5 nM; on recombinant A3R (human), 701 ± 244 nM. For the same molecule, at A1R [2], the Emax was -0.06 ± 3.3%.

As to `COc1cccc(-c2c(C#N)c(N)nc(SCc3cccc(C)n3)c2C#N)c1` [22b, 2-Amino-4-(3-methoxyphenyl)-6-(((6-methylpyridin-2-yl)methyl)thio)pyridine-3,5-dicarbonitrile], the Ki at A1R [1] is 0.49 ± 0.06 nM; at recombinant A2AR (human), 71 ± 25 nM; on recombinant A2BR (human) it was 75 ± 30 nM; in series [3], 0.21 nM; in series [4] it was 52 nM. The inhibition at 1 µM on recombinant A3R (human) is 42 ± 11%. Besides, on A1R [2], a half-maximal response (EC50) required 1 nM. Also, the Emax on A1R [2] amounted to 16 ± 2.3%.

As to `Cc1cccc(CSc2nc(N)c(C#N)c(-c3cccc(O)c3)c2C#N)n1` [22e, 2-Amino-4-(3-hydroxyphenyl)-6-(((6-methylpyridin-2-yl)methyl)thio)pyridine-3,5-dicarbonitrile], the Ki at A1R [1] was 3.5 ± 1.3 nM; on recombinant A2AR (human), 15 ± 3.1 nM; at recombinant A2BR (human), 24 ± 16 nM; at recombinant A3R (human), 74 ± 3.4 nM. The Emax at A1R [2] is 109 ± 7.8%.

As for `CC(=O)Nc1ccc(-c2c(C#N)c(N)nc(SCc3cccc(C)n3)c2C#N)cc1` [22g, N-(4-(2-Amino-3,5-dicyano-6-(((6-methylpyridin-2-yl)methyl)thio)pyridin-4-yl)phenyl)acetamide], the Ki at A1R [1] amounted to 53 ± 18 nM; at recombinant A2AR (human), 2.8 ± 0.1 nM; at recombinant A2BR (human), 1.2 ± 0.2 nM; at recombinant A3R (human) it was 22 ± 6.7 nM. Also, on A1R [2], the Emax came to 122 ± 5.2%.

On to `CSc1nc(N)c(C#N)c(-c2ccc(NC(C)=O)cc2)c1C#N` [compound 12, N-(4-(2-Amino-3,5-dicyano-6-(methylthio)pyridin-4-yl)phenyl)acetamide], for which the BBB permeability result in series [5] is “poor BBB permeability”.

Consider `CSc1nc(N)c(C#N)c(-c2ccc(NC(C)=O)cc2)n1` [compound 13, N-(4-(6-Amino-5-cyano-2-(methylthio)pyrimidin-4-yl)phenyl)acetamide], for which the BBB permeability result in series [5] is “poor BBB permeability”.

Take `COc1ccc(-c2c(C#N)c(N)nc(SC)c2C#N)cc1` [compound 14, 2-Amino-4-(4-methoxyphenyl)-6-(methylthio)pyridine-3,5-dicarbonitrile]: the “standard uptake value (SUV), brain uptake” value in series [5] is ~ 3 g/mL.

On to `COc1ccc(-c2nc(SC)nc(N)c2C#N)cc1` [compound 15, 4-Amino-6-(4-methoxyphenyl)-2-(methylthio)pyrimidine-5-carbonitrile], for which the “standard uptake value (SUV), brain uptake” value in series [5] is ~ 3 g/mL.
